In ChEMBL document CHEMBL1147557, “Glycosyltransferase activity can be selectively modulated by chemical modifications of acceptor substrates” (Bioorg Med Chem Lett, 2004):
One block for each molecule: values may come before it. Calls of active or inactive are those of the source. The calls are words filed in the database; no cut-off is given here.

How the values were obtained:
[1] = biological target: T1, Beta-galactoside alpha-2,6-sialyltransferase 1 (Rattus norvegicus) (UniProt P13721); assay: (§1) Kinetic parameter of sialylation by alpha-2,6-sialyltransferase
T1 sequence (whole entry): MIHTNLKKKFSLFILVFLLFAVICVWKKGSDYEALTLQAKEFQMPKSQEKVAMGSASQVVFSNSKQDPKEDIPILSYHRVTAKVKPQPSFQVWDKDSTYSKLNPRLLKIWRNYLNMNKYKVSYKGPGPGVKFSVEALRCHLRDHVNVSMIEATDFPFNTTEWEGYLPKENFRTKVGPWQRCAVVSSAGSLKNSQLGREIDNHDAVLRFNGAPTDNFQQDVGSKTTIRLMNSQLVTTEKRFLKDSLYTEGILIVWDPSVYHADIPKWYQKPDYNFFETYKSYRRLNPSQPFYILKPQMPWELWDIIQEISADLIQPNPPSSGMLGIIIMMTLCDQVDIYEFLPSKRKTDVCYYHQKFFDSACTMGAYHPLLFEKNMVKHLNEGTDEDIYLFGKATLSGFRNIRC
Summary of the method: (§2)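 Rat liver recombinant α-2,6-sialyltransferase transferring CMP-[14C]-Neu5Ac to LacNAc-based acceptors. Apparent kinetic parameters (Km, Vmax) were determined by previously reported assays. Vmax is expressed relative to unmodified LacNAc, which is set at 1.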

[2] = system: Alpha-(1,3)-fucosyltransferase 6 (Homo sapiens); assay: Kinetic parameter of […] by fucosyltransferase 6 alpha 1,3
[3] = system: Alpha-(1,3)-fucosyltransferase 6 (Homo sapiens); assay: Kinetic parameter of […] of compound by fucosyltransferase 6 alpha 1,3; Not active
[4] = substrate: CNC(=O)[C@@H]1O[C@@H](OC)[C@@H](NC(C)=O)[C@@H](O)[C@@H]1O[C@@H]1O[C@@H](CO)[C@H](O)[C@H](O)C1O; assay: (§3) Apparent kinetic parameter of sialylation by alpha-2,6-sialyltransferase; conditions: Rattus norvegicus; summary of the method: as §2
[5] = substrate: COC[C@@H]1O[C@@H](OC)[C@@H](NC(C)=O)[C@@H](O)[C@@H]1O[C@@H]1O[C@@H](CO)[C@H](O)[C@H](O)[C@@H]1O; assay: as §3; conditions: Rattus norvegicus; summary of the method: as §2
[6] = substrate: COC[C@@H]1O[C@@H](OC)[C@@H](NC(C)=O)[C@@H](O)[C@@H]1O[C@@H]1O[C@@H](CO)[C@H](O)[C@H](O)[C@@H]1OC; assay: as §3; conditions: Rattus norvegicus; summary of the method: as §2
[7] = substrate: CO[C@@H]1O[C@@H](C(N)=O)[C@@H](O[C@@H]2O[C@@H](CO)[C@H](O)[C@H](O)[C@@H]2O)[C@H](O)[C@@H]1NC(C)=O; assay: as §3; conditions: Rattus norvegicus; summary of the method: as §2
[8] = substrate: CO[C@@H]1O[C@@H](CN)[C@@H](O[C@@H]2O[C@@H](CO)[C@H](O)[C@H](O)[C@@H]2O)[C@H](O)[C@@H]1NC(C)=O; assay: as §3; conditions: Rattus norvegicus; summary of the method: as §2
[9] = substrate: CO[C@@H]1O[C@@H](CNC(C)=O)[C@@H](O[C@@H]2O[C@@H](CO)[C@H](O)[C@H](O)[C@@H]2O)[C@H](O)[C@@H]1NC(C)=O; assay: as §3; conditions: Rattus norvegicus; summary of the method: as §2
[10] = substrate: CO[C@@H]1O[C@@H](CNC=O)[C@@H](O[C@@H]2O[C@@H](CO)[C@H](O)[C@H](O)[C@@H]2O)[C@H](O)[C@@H]1NC(C)=O; assay: as §3; conditions: Rattus norvegicus; summary of the method: as §2
[11] = substrate: CO[C@@H]1O[C@@H](CNC=O)[C@@H](O[C@@H]2O[C@@H](CO)[C@H](O)[C@H](O)[C@@H]2OC)[C@H](O)[C@@H]1NC(C)=O; assay: as §3; conditions: Rattus norvegicus; summary of the method: as §2
[12] = substrate: CO[C@@H]1O[C@@H](CNS(C)(=O)=O)[C@@H](O[C@@H]2O[C@@H](CO)[C@H](O)[C@H](O)[C@@H]2O)[C@H](O)[C@@H]1NC(C)=O; assay: as §3; conditions: Rattus norvegicus; summary of the method: as §2
[13] = substrate: CO[C@@H]1O[C@@H](CO)[C@@H](O[C@@H]2O[C@@H](CO)[C@H](O)[C@H](O)[C@@H]2O)[C@H](O)[C@@H]1NC(C)=O; assay: as §3; conditions: Rattus norvegicus; summary of the method: as §2
[14] = substrate: CO[C@@H]1O[C@@H](CO)[C@@H](O[C@@H]2O[C@@H](CO)[C@H](O)[C@H](O)[C@@H]2OC)[C@H](O)[C@@H]1NC(C)=O; assay: as §3; conditions: Rattus norvegicus; summary of the method: as §2
[15] = substrate: CO[C@@H]1O[C@@H](COS(C)(=O)=O)[C@@H](O[C@@H]2O[C@@H](CO)[C@H](O)[C@H](O)[C@@H]2O)[C@H](O)[C@@H]1NC(C)=O; assay: as §3; conditions: Rattus norvegicus; summary of the method: as §2
[16] = substrate: CNC(=O)[C@@H]1O[C@@H](OC)[C@@H](NC(C)=O)[C@@H](O)[C@@H]1O[C@@H]1O[C@@H](CO)[C@H](O)[C@H](O)C1O; assay: as §1; conditions: Rattus norvegicus; summary of the method: as §2
[17] = substrate: COC[C@@H]1O[C@@H](OC)[C@@H](NC(C)=O)[C@@H](O)[C@@H]1O[C@@H]1O[C@@H](CO)[C@H](O)[C@H](O)[C@@H]1O; assay: as §1; conditions: Rattus norvegicus; summary of the method: as §2
[18] = substrate: COC[C@@H]1O[C@@H](OC)[C@@H](NC(C)=O)[C@@H](O)[C@@H]1O[C@@H]1O[C@@H](CO)[C@H](O)[C@H](O)[C@@H]1OC; assay: as §1; conditions: Rattus norvegicus; summary of the method: as §2
[19] = substrate: CO[C@@H]1O[C@@H](C(N)=O)[C@@H](O[C@@H]2O[C@@H](CO)[C@H](O)[C@H](O)[C@@H]2O)[C@H](O)[C@@H]1NC(C)=O; assay: as §1; conditions: Rattus norvegicus; summary of the method: as §2
[20] = substrate: CO[C@@H]1O[C@@H](CN)[C@@H](O[C@@H]2O[C@@H](CO)[C@H](O)[C@H](O)[C@@H]2O)[C@H](O)[C@@H]1NC(C)=O; assay: as §1; conditions: Rattus norvegicus; summary of the method: as §2
[21] = substrate: CO[C@@H]1O[C@@H](CNC(C)=O)[C@@H](O[C@@H]2O[C@@H](CO)[C@H](O)[C@H](O)[C@@H]2O)[C@H](O)[C@@H]1NC(C)=O; assay: as §1; conditions: Rattus norvegicus; summary of the method: as §2
[22] = substrate: CO[C@@H]1O[C@@H](CNC=O)[C@@H](O[C@@H]2O[C@@H](CO)[C@H](O)[C@H](O)[C@@H]2O)[C@H](O)[C@@H]1NC(C)=O; assay: as §1; conditions: Rattus norvegicus; summary of the method: as §2
[23] = substrate: CO[C@@H]1O[C@@H](CNC=O)[C@@H](O[C@@H]2O[C@@H](CO)[C@H](O)[C@H](O)[C@@H]2OC)[C@H](O)[C@@H]1NC(C)=O; assay: as §1; conditions: Rattus norvegicus; summary of the method: as §2
[24] = substrate: CO[C@@H]1O[C@@H](CNS(C)(=O)=O)[C@@H](O[C@@H]2O[C@@H](CO)[C@H](O)[C@H](O)[C@@H]2O)[C@H](O)[C@@H]1NC(C)=O; assay: as §1; conditions: Rattus norvegicus; summary of the method: as §2
[25] = substrate: CO[C@@H]1O[C@@H](CO)[C@@H](O[C@@H]2O[C@@H](CO)[C@H](O)[C@H](O)[C@@H]2O)[C@H](O)[C@@H]1NC(C)=O; assay: as §1; conditions: Rattus norvegicus; summary of the method: as §2
[26] = substrate: CO[C@@H]1O[C@@H](CO)[C@@H](O[C@@H]2O[C@@H](CO)[C@H](O)[C@H](O)[C@@H]2OC)[C@H](O)[C@@H]1NC(C)=O; assay: as §1; conditions: Rattus norvegicus; summary of the method: as §2
[27] = substrate: CO[C@@H]1O[C@@H](COS(C)(=O)=O)[C@@H](O[C@@H]2O[C@@H](CO)[C@H](O)[C@H](O)[C@@H]2O)[C@H](O)[C@@H]1NC(C)=O; assay: as §1; conditions: Rattus norvegicus; summary of the method: as §2

Molecule: CNC(=O)[C@@H]1O[C@@H](OC)[C@@H](NC(C)=O)[C@@H](O)[C@@H]1O[C@@H]1O[C@@H](CO)[C@H](O)[C@H](O)C1O (some centres undefined)
Vmax / Km [1]: 0.08 | Vmax / Km [2]: 0.4

Molecule: CO[C@@H]1O[C@@H](CNS(C)(=O)=O)[C@@H](O[C@@H]2O[C@@H](CO)[C@H](O)[C@H](O)[C@@H]2O)[C@H](O)[C@@H]1NC(C)=O
Vmax / Km [1]: 0.9 | Vmax / Km [2]: 8.7

Molecule: CO[C@@H]1O[C@@H](CO)[C@@H](O[C@@H]2O[C@@H](CO)[C@H](O)[C@H](O)[C@@H]2O)[C@H](O)[C@@H]1NC(C)=O
Vmax / Km [1]: 0.6

Molecule: CO[C@@H]1O[C@@H](CN)[C@@H](O[C@@H]2O[C@@H](CO)[C@H](O)[C@H](O)[C@@H]2O)[C@H](O)[C@@H]1NC(C)=O
Vmax / Km [1]: 0.08 | Vmax / Km [2]: 1.5

Molecule: CO[C@@H]1O[C@@H](COS(C)(=O)=O)[C@@H](O[C@@H]2O[C@@H](CO)[C@H](O)[C@H](O)[C@@H]2O)[C@H](O)[C@@H]1NC(C)=O
Vmax / Km [1]: 1.3 | Vmax / Km [2]: 3.6

Molecule: CO[C@@H]1O[C@@H](C(N)=O)[C@@H](O[C@@H]2O[C@@H](CO)[C@H](O)[C@H](O)[C@@H]2O)[C@H](O)[C@@H]1NC(C)=O
Vmax / Km [1]: 0.02 | Vmax / Km [3]: inactive

Molecule: COC(=O)[C@@H]1O[C@@H](OC)[C@@H](NC(C)=O)[C@@H](O)[C@@H]1O[C@@H]1O[C@@H](CO)[C@H](O)[C@H](O)[C@@H]1O
Vmax / Km [1]: 0.2 | Vmax / Km [2]: 1.2

Molecule: CO[C@@H]1O[C@@H](CNC(C)=O)[C@@H](O[C@@H]2O[C@@H](CO)[C@H](O)[C@H](O)[C@@H]2O)[C@H](O)[C@@H]1NC(C)=O
Vmax / Km [1]: 0.4 | Vmax / Km [2]: 6.8

B1: Beta-galactoside alpha-2,6-sialyltransferase 1 (Rattus norvegicus), P13721 (protein)
chain: T1 sequence (whole entry)
Km [4]: 2.4 mM | Km [5]: 4.3 mM | Km [6]: 11.2 mM | Km [7]: > 10 mM | Km [8]: 5.8 mM | Km [9]: 1.4 mM | Km [10]: 1.1 mM | Km [11]: 3.1 mM | Km [12]: 0.8 mM | Km [13]: 1.7 mM | Km [14]: 4.1 mM | Km [15]: 0.7 mM | Vmax [16]: 0.2 | Vmax [17]: 0.8 | Vmax [18]: 0.5 | Vmax [19]: < 0.2 | Vmax [20]: 0.5 | Vmax [21]: 0.6 | Vmax [22]: 1.6 | Vmax [23]: 1 | Vmax [24]: 0.7 | Vmax [25]: 1 | Vmax [26]: 0.8 | Vmax [27]: 0.9

The next lines start with the values.

Vmax / Km [1]: 0.04 | Vmax / Km [2]: 6.7
Molecule: COC[C@@H]1O[C@@H](OC)[C@@H](NC(C)=O)[C@@H](O)[C@@H]1O[C@@H]1O[C@@H](CO)[C@H](O)[C@H](O)[C@@H]1OC

Vmax / Km [1]: 0.3 | Vmax / Km [2]: 9.3
Molecule: CO[C@@H]1O[C@@H](CNC=O)[C@@H](O[C@@H]2O[C@@H](CO)[C@H](O)[C@H](O)[C@@H]2OC)[C@H](O)[C@@H]1NC(C)=O

Vmax / Km [1]: 0.2 | Vmax / Km [2]: 3.1
Molecule: CO[C@@H]1O[C@@H](CO)[C@@H](O[C@@H]2O[C@@H](CO)[C@H](O)[C@H](O)[C@@H]2OC)[C@H](O)[C@@H]1NC(C)=O

Vmax / Km [1]: 1.5 | Vmax / Km [2]: 7.3
Molecule: CO[C@@H]1O[C@@H](CNC=O)[C@@H](O[C@@H]2O[C@@H](CO)[C@H](O)[C@H](O)[C@@H]2O)[C@H](O)[C@@H]1NC(C)=O

Vmax / Km [1]: 0.2 | Vmax / Km [2]: 4.5
Molecule: COC[C@@H]1O[C@@H](OC)[C@@H](NC(C)=O)[C@@H](O)[C@@H]1O[C@@H]1O[C@@H](CO)[C@H](O)[C@H](O)[C@@H]1O
